Measured values reported in ChEMBL document CHEMBL3046238, “Synthesis and biological activity evaluation of 1,2,3-thiadiazole derivatives as potential elicitors with highly systemic acquired resistance” (2009).
Activity calls are given as the source filed them. The rule behind the calls is not given here.

Assays:
Type in all cases: functional
Cytospora mali = assay: Antifungal activity against Valsa mali assessed as growth inhibition at 50 ug/mL measured after 2 days post dose; conditions: for inhibition of growth at 50 µg/mL: 48 h, read-out: GI
Alternaria mali = assay: Antifungal activity against Alternaria mali assessed as growth inhibition at 50 ug/mL measured after 2 days post dose; conditions: for inhibition of growth at 50 µg/mL: 48 h, read-out: GI
Sclerotinia sclerotiorum = assay: Antifungal activity against Sclerotinia sclerotiorum assessed as growth inhibition at 50 ug/mL measured after 2 days post dose; conditions: 48 h, read-out: GI
Botrytis cinerea = assay: Antifungal activity against Botryotinia fuckeliana assessed as growth inhibition at 50 ug/mL measured after 2 days post dose; conditions: for inhibition of growth at 50 µg/mL: 48 h, read-out: GI
Puccinia triticina = assay: Antifungal activity against Puccinia triticina inoculated on 500 ug/mL compound pre-treated wheat plants with 3 to 5 leaves assessed as growth inhibition
Outline: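 Healthy wheat plants at the 3-5 leaf stage were sprayed with compound (500 μg/mL) and then inoculated with spores. Inhibition percentage was calculated against the corresponding spore stack.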

Ceratobasidium cereale = assay: Antifungal activity against Ceratobasidium cereale assessed as growth inhibition at 50 ug/mL measured after 2 days post dose; conditions: for inhibition of growth at 50 µg/mL: 48 h, read-out: GI
[1] = system: Botryosphaeria berengeriana; assay: Antifungal activity against Botryosphaeria berengeriana assessed as growth inhibition at 50 ug/mL measured after 2 days post dose; conditions: 48 h, read-out: GI
Phytophthora infestans = assay: Antifungal activity against Phytophthora infestans assessed as growth inhibition at 50 ug/mL measured after 2 days post dose; conditions: for inhibition of growth at 50 µg/mL: 48 h, read-out: GI
Outline: (§1)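 Compound stock at 500 μg/mL in DMF, diluted with sterile water in the dish and mixed into potato dextrose agar before setting. A 4 mm diameter fungal plug is placed on the plate and cultured at 24-26 °C. Colony diameter is measured after 2 days.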

Rhizoctonia solani = assay: Antifungal activity against Rhizoctonia solani assessed as growth inhibition at 50 ug/mL measured after 2 days post dose; conditions: for inhibition of growth at 50 µg/mL: 48 h, read-out: GI
Alternaria solani = assay: Antifungal activity against Alternaria solani assessed as growth inhibition at 50 ug/mL measured after 2 days post dose; conditions: 48 h, read-out: GI
[2] = system: Fusarium oxysporum f. sp. vasinfectum; assay: Antifungal activity against Fusarium oxysporum f. sp. vasinfectum assessed as growth inhibition at 50 ug/mL measured after 2 days post dose; conditions: for inhibition of growth at 50 µg/mL: 48 h, read-out: GI
[3] = system: Colletotrichum gloeosporioides; assay: Antifungal activity against Glomerella cingulata assessed as growth inhibition at 50 ug/mL measured after 2 days post dose; conditions: 48 h, read-out: GI
Ustilaginoidea virens = assay: Antifungal activity against Villosiclava virens assessed as growth inhibition at 50 ug/mL measured after 2 days post dose; conditions: for inhibition of growth at 50 µg/mL: 48 h, read-out: GI
Fusarium graminearum = assay: Antifungal activity against Fusarium graminearum assessed as growth inhibition at 50 ug/mL measured after 2 days post dose; conditions: 48 h, read-out: GI; outline: as §1
Mycosphaerella arachidis = assay: Antifungal activity against Mycosphaerella arachidis assessed as growth inhibition at 50 ug/mL measured after 2 days post dose; conditions: 48 h, read-out: GI
Fusarium oxysporum = assay: Antifungal activity against Fusarium oxysporum assessed as growth inhibition at 50 ug/mL measured after 2 days post dose; conditions: 48 h, read-out: GI
Fusarium fujikuroi = assay: Antifungal activity against Fusarium fujikuroi assessed as growth inhibition at 50 ug/mL measured after 2 days post dose; conditions: for inhibition of growth at 50 µg/mL: 48 h, read-out: GI
Tobacco mosaic virus = assay: Induction of systemic acquired resistance against Tobacco mosaic virus (TMV) in tobacco plants exposed to 500 ug/mL compound through leaf spray followed by 7 days culture under green house conditions assessed as inhibition of viral growth in leaves infected with Tobacco mosaic virus (TMV) measured 72 hr post viral infection by half-leaf juice rubbing method; set-up: scale not given: the % may be the effect or the level left
Outline: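 Tobacco plants received compound by leaf spray or by soil irrigation, with double-distilled water as CK. Newly grown leaves were then rub-inoculated with TMV (5.88×10-2 μg/mL), and plants were kept at 25 °C for 72 h. Lesions on inoculated leaves were counted. Inhibition = (CK−A)/CK×100 from mean lesion numbers versus control.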

Compound	inhibition of growth at 50 µg/mL (Cytospora mali)	inhibition of growth at 50 µg/mL (Alternaria mali)	inhibition of growth at 50 µg/mL (Sclerotinia sclerotiorum)	inhibition of growth at 50 µg/mL (Botrytis cinerea)	growth inhibition (GI) (Puccinia triticina)	inhibition of growth at 50 µg/mL (Ceratobasidium cereale)	inhibition of growth at 50 µg/mL [1]	growth inhibition (GI) (Phytophthora infestans)	inhibition of growth at 50 µg/mL (Rhizoctonia solani)	inhibition of growth at 50 µg/mL (Alternaria solani)	inhibition of growth at 50 µg/mL [2]	inhibition of growth at 50 µg/mL [3]	inhibition of growth at 50 µg/mL (Ustilaginoidea virens)	inhibition of growth at 50 µg/mL (Fusarium graminearum)	inhibition of growth at 50 µg/mL (Mycosphaerella arachidis)	inhibition of growth at 50 µg/mL (Fusarium oxysporum)	inhibition of growth at 50 µg/mL (Fusarium fujikuroi)	Activity (Tobacco mosaic virus)	inhibition of growth at 50 µg/mL (Phytophthora infestans)	further results
CCCc1c(-c2nnc(-c3snnc3C)o2)cnn1-c1ccc(Cl)cc1	19.4%	27.6%	23.5%	31%	0%	31%	44.4%	inactive	0%	17.6%	0%	0%	0%	48.3%	41.2%	0%	31%	0%		
COc1cccc(-c2nnc(-c3snnc3C)o2)c1	41.2%	27.6%	23.5%	13.8%	39%	13.8%	33.3%		0%	11.7%	0%	0%	0%	31%	17.6%	0%	17.2%	0%	20%	
Cc1ccc(-c2nnc(-c3snnc3C)o2)s1	0%	38.9%	40.5%	0%	0%	0%	39.7%	inactive	0%	36.8%	0%	13.8%	0%	21.1%	9%	31.3%	21.1%	inactive		
Cc1nnsc1-c1nnc(-c2ccco2)o1			0%		0%		38.9%			53.6%		42.1%		22.2%	87.5%	19.1%		0%	0%	growth inhibition (GI) (Cytospora mali): inactive; growth inhibition (GI) (Alternaria mali): inactive; growth inhibition (GI) (Botrytis cinerea): inactive; growth inhibition (GI) (Ceratobasidium cereale): inactive; growth inhibition (GI) (Rhizoctonia solani): inactive; growth inhibition (GI) [2]: inactive; growth inhibition (GI) (Ustilaginoidea virens): inactive; growth inhibition (GI) (Fusarium fujikuroi): inactive
Cc1cccc(-c2nnc(-c3snnc3C)o2)c1	47.2%	41.4%	23.5%	37.9%	98%	37.9%	47.2%		0%	0%	0%	0%	0%	24.1%	23.5%	0%	24.1%	inactive	17.1%	
Cc1nn(-c2ccccc2)nc1-c1nnc(-c2snnc2C)o1	22.2%	31%	23.5%	41.4%	0%	37.9%	44.4%	inactive	0%	17.6%	0%	0%	0%	31%	17.6%	0%	0%	10%		
